Experimental data reported in ChEMBL document CHEMBL3244396, “Synthesis and antileukemic activity of 5-substituted 2,3-dihydro-6,7-bis(hydroxymethyl)-1H-pyrrolizine diesters” (J Med Chem, 1977).

Legend:
Mus musculus [1] = test: Toxicity in female CDF1 mouse allografted with mouse P388 cells assessed as animal survival at 6.25 mg/kg, ip administered daily for 9 days as saline with Tween-80 solution starting 24 hrs after tumor inoculation; format: organism-based; parameters: dose 6.25 mg/kg, route intraperitoneal; conditions: in vivo
Outline: (§1)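 P-388 leukemia ascitic fluid implanted ip. Compound dosed ip in saline with Tween-80 vehicle, once daily for nine doses from 24 h after tumor inoculation. Acute toxicity scored as toxicity-day survivors per group. Survival was followed up to 30 days, with 30-day survival counted as "cure". Follows NCI screening protocols.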

Mus musculus [2] = test: Toxicity in male CDF1 mouse allografted with mouse P388 cells assessed as animal survival at 12.5 mg/kg, ip administered daily for 9 days as saline with Tween-80 solution starting 24 hrs after tumor inoculation; format: organism-based; parameters: dose 12.5 mg/kg, route intraperitoneal; conditions: in vivo; outline: as §1
Mus musculus [3] = test: Toxicity in male CDF1 mouse allografted with mouse P388 cells assessed as animal survival at 6.25 mg/kg, ip administered daily for 9 days as saline with Tween-80 solution starting 24 hrs after tumor inoculation; format: organism-based; parameters: dose 6.25 mg/kg, route intraperitoneal; conditions: in vivo; outline: as §1
Mus musculus [4] = test: Toxicity in female CDF1 mouse allografted with mouse P388 cells assessed as animal survival at 400 mg/kg, ip administered daily for 9 days as saline with Tween-80 solution starting 24 hrs after tumor inoculation; format: organism-based; parameters: dose 400 mg/kg, route intraperitoneal; conditions: in vivo; outline: as §1
P388 [5] = test: Antitumor activity against mouse P388 cells allografted in female CDF1 mouse assessed as disease cures by measuring 30-days host survival at 25 mg/kg, ip administered daily for 9 days as saline with Tween-80 solution starting 24 hrs after tumor inoculation relative to control; format: functional; conditions: route intraperitoneal
Outline: (§2)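 P388 ascitic cell inoculum given ip to CDF1 mice of the sex in each line. Nine daily ip doses in saline with Tween-80 as vehicle, starting 24 h after inoculation. Median survival time expressed as %T/C (>125 significant); "cure" defined as 30-day survival.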

P388 [6] = test: Antitumor activity against mouse P388 cells allografted in female CDF1 mouse assessed as disease cures by measuring 30-days host survival at 12.5 mg/kg, ip administered daily for 9 days as saline with Tween-80 solution starting 24 hrs after tumor inoculation relative to control; format: functional; conditions: route intraperitoneal; outline: as §2
P388 [7] = test: Antitumor activity against mouse P388 cells allografted in male CDF1 mouse assessed as disease cures by measuring 30-days host survival at 25 mg/kg, ip administered daily for 9 days as saline with Tween-80 solution starting 24 hrs after tumor inoculation relative to control; format: functional; conditions: route intraperitoneal; outline: as §2
P388 [8] = test: Antitumor activity against mouse P388 cells allografted in female CDF1 mouse assessed as disease cures by measuring 30-days host survival at 6.25 mg/kg, ip administered daily for 9 days as saline with Tween-80 solution starting 24 hrs after tumor inoculation relative to control; format: functional; conditions: route intraperitoneal; outline: as §2
P388 [9] = test: Antitumor activity against mouse P388 cells allografted in male CDF1 mouse assessed as disease cures by measuring 30-days host survival at 12.5 mg/kg, ip administered daily for 9 days as saline with Tween-80 solution starting 24 hrs after tumor inoculation relative to control; format: functional; conditions: route intraperitoneal; outline: as §2
P388 [10] = test: Antitumor activity against mouse P388 cells allografted in male CDF1 mouse assessed as disease cures by measuring 30-days host survival at 6.25 mg/kg, ip administered daily for 9 days as saline with Tween-80 solution starting 24 hrs after tumor inoculation relative to control; format: functional; conditions: route intraperitoneal; outline: as §2
P388 [11] = test: Antitumor activity against mouse P388 cells allografted in female CDF1 mouse assessed as change in body weight at 400 mg/kg, ip administered daily for 9 days as saline with Tween-80 solution starting 24 hrs after tumor inoculation; format: functional; conditions: route intraperitoneal
Outline: (§3)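 Ascitic fluid carrying P388 cells was inoculated ip. Compound was given ip in nine daily doses, starting 24 h after inoculation, in Klucel (hydroxypropylcellulose) suspension or in saline with Tween-80. Body-weight difference (treated minus control) was recorded on day 5. Survival was scored as %T/C of median survival time, and 30-day survival counted as cure.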

P388 [12] = test: Antitumor activity against mouse P388 cells allografted in female CDF1 mouse assessed as change in body weight at 200 mg/kg, ip administered daily for 9 days as saline with Tween-80 solution starting 24 hrs after tumor inoculation; format: functional; conditions: route intraperitoneal; outline: as §3
P388 [13] = test: Antitumor activity against mouse P388 cells allografted in female CDF1 mouse assessed as change in body weight at 100 mg/kg, ip administered daily for 9 days as saline with Tween-80 solution starting 24 hrs after tumor inoculation; format: functional; conditions: route intraperitoneal; outline: as §3
P388 [14] = test: Antitumor activity against mouse P388 cells allografted in female CDF1 mouse assessed as change in body weight at 50 mg/kg, ip administered daily for 9 days as saline with Tween-80 solution starting 24 hrs after tumor inoculation; format: functional; conditions: route intraperitoneal; outline: as §3
P388 [15] = test: Antitumor activity against mouse P388 cells allografted in female CDF1 mouse assessed as change in body weight at 25 mg/kg, ip administered daily for 9 days as saline with Tween-80 solution starting 24 hrs after tumor inoculation; format: functional; conditions: route intraperitoneal; outline: as §3
P388 [16] = test: Antitumor activity against mouse P388 cells allografted in female CDF1 mouse assessed as change in body weight at 12.5 mg/kg, ip administered daily for 9 days as saline with Tween-80 solution starting 24 hrs after tumor inoculation; format: functional; conditions: route intraperitoneal; outline: as §3
P388 [17] = test: Antitumor activity against mouse P388 cells allografted in male CDF1 mouse assessed as change in body weight at 50 mg/kg, ip administered daily for 9 days as saline with Tween-80 solution starting 24 hrs after tumor inoculation; format: functional; conditions: route intraperitoneal; outline: as §3
P388 [18] = test: Antitumor activity against mouse P388 cells allografted in male CDF1 mouse assessed as change in body weight at 25 mg/kg, ip administered daily for 9 days as saline with Tween-80 solution starting 24 hrs after tumor inoculation; format: functional; conditions: route intraperitoneal; outline: as §3
P388 [19] = test: Antitumor activity against mouse P388 cells allografted in female CDF1 mouse assessed as change in body weight at 6.25 mg/kg, ip administered daily for 9 days as saline with Tween-80 solution starting 24 hrs after tumor inoculation; format: functional; conditions: route intraperitoneal; outline: as §3
P388 [20] = test: Antitumor activity against mouse P388 cells allografted in male CDF1 mouse assessed as change in body weight at 12.5 mg/kg, ip administered daily for 9 days as saline with Tween-80 solution starting 24 hrs after tumor inoculation; format: functional; conditions: route intraperitoneal; outline: as §3
P388 [21] = test: Antitumor activity against mouse P388 cells allografted in male CDF1 mouse assessed as change in body weight at 6.25 mg/kg, ip administered daily for 9 days as saline with Tween-80 solution starting 24 hrs after tumor inoculation; format: functional; conditions: route intraperitoneal; outline: as §3
Mus musculus [22] = test: Toxicity in female CDF1 mouse allografted with mouse P388 cells assessed as animal survival at 200 mg/kg, ip administered daily for 9 days as saline with Tween-80 solution starting 24 hrs after tumor inoculation; format: organism-based; parameters: dose 200 mg/kg, route intraperitoneal; conditions: in vivo; outline: as §1
Mus musculus [23] = test: Toxicity in female CDF1 mouse allografted with mouse P388 cells assessed as animal survival at 25 mg/kg, ip administered daily for 9 days as saline with Tween-80 solution starting 24 hrs after tumor inoculation; format: organism-based; parameters: dose 25 mg/kg, route intraperitoneal; conditions: in vivo; outline: as §1
Mus musculus [24] = test: Toxicity in female CDF1 mouse allografted with mouse P388 cells assessed as animal survival at 12.5 mg/kg, ip administered daily for 9 days as saline with Tween-80 solution starting 24 hrs after tumor inoculation; format: organism-based; parameters: dose 12.5 mg/kg, route intraperitoneal; conditions: in vivo; outline: as §1
Mus musculus [25] = test: Toxicity in male CDF1 mouse allografted with mouse P388 cells assessed as animal survival at 25 mg/kg, ip administered daily for 9 days as saline with Tween-80 solution starting 24 hrs after tumor inoculation; format: organism-based; parameters: dose 25 mg/kg, route intraperitoneal; conditions: in vivo; outline: as §1

For `CCNC(=O)OCc1c(COC(=O)NCC)c(-c2ccc(Cl)c(Cl)c2)n2c1CCC2`, the Activity (Mus musculus [1]) was “Non-toxic”, the Activity (Mus musculus [2]) was “Non-toxic” and the Activity (Mus musculus [3]) was “Non-toxic”. For the same molecule, the Activity (Mus musculus [4]) was “Toxic”, the T/C (P388 [5]) was 103% and the T/C (P388 [6]) was 170%. For the same molecule, the T/C (P388 [7]) was 165%, the T/C (P388 [8]) was 154% and the T/C (P388 [9]) was 168%. For the same molecule, the T/C (P388 [10]) was 168%, the Activity (P388 [11]) was -1.4 g and the Activity (P388 [12]) was -1.4 g. It also gave an Activity (P388 [13]) of -3 g, an Activity (P388 [14]) of -4.4 g and an Activity (P388 [15]) of -2.4 g. It also gave an Activity (P388 [16]) of -1.8 g, an Activity (P388 [17]) of -8 g and an Activity (P388 [18]) of -4.4 g. The Activity (P388 [19]) was -1.8 g, the Activity (P388 [20]) was -2.5 g and the Activity (P388 [21]) was -2.1 g. The Activity (Mus musculus [22]) was “Toxic”, the Activity (Mus musculus [23]) was “Non-toxic” and the Activity (Mus musculus [24]) was “Non-toxic”. For the same molecule, the Activity (Mus musculus [25]) was “Non-toxic”.
